Experiments:
[1] = biological target: Beta-1 adrenergic receptor (Rattus norvegicus, UniProt P18090); test: Binding of [3H]dihydroalprenolol to beta-1 adrenergic receptor of rat cerebral cortical membranes; type: cell membranes, Membrane
Summary of the method: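 Competition assay measuring displacement of specific [3H]dihydroalprenolol binding from rat cerebral cortical membranes to give beta-1 adrenergic receptor affinity.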

[2] = biological target: T1, Adrenergic receptor alpha-2 (Rattus norvegicus, UniProt P22086+P19328+P22909); test: Binding of [3H]clonidine to alpha-2-adrenergic receptor of rat cerebral cortical membranes; type: cell membranes, Membrane
T1 sequence (P22086 whole entry): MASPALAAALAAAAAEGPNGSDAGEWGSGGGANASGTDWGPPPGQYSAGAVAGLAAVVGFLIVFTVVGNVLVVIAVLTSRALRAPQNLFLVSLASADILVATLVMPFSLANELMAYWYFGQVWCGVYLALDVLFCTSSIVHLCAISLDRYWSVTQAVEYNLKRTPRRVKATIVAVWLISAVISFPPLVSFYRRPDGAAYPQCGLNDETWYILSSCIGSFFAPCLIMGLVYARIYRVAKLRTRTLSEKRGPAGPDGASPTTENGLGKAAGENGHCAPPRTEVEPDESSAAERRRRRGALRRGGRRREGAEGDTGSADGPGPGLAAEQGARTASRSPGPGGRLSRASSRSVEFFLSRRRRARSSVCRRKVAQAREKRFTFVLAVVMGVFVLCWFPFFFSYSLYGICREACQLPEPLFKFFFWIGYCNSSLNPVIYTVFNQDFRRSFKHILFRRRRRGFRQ
T1 sequence (P19328 whole entry): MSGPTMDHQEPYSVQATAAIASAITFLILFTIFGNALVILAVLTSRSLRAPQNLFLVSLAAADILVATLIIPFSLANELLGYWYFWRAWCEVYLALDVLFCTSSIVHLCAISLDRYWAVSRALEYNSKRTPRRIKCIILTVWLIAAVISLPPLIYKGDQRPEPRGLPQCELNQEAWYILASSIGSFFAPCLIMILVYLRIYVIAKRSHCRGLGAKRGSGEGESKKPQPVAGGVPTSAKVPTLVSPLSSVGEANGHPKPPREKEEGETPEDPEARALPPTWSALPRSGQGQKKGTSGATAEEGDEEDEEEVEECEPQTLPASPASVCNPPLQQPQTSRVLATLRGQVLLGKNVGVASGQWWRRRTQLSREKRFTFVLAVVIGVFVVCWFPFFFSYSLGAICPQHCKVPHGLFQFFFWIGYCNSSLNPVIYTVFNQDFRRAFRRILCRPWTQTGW
T1 sequence (P22909 whole entry): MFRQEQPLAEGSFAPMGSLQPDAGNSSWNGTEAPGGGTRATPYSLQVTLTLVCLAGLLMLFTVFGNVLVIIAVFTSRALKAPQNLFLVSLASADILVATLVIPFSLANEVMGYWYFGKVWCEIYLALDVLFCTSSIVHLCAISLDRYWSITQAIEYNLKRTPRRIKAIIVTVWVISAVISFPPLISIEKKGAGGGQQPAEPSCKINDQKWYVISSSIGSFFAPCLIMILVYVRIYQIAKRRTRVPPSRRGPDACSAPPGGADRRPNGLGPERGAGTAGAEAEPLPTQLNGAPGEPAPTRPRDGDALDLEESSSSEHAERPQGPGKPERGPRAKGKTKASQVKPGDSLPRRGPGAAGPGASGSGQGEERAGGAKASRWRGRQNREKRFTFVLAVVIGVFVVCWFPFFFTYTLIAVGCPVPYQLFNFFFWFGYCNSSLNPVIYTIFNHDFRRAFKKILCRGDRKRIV

[3] = biological target: T2, Adrenergic receptor alpha-1 (Rattus norvegicus, UniProt P15823+P23944+P43140); test: Binding of [3H]prazosin to alpha-1 adrenergic receptor of rat cerebral cortical membranes; type: cell membranes, Membrane
T2 sequence (P15823 whole entry): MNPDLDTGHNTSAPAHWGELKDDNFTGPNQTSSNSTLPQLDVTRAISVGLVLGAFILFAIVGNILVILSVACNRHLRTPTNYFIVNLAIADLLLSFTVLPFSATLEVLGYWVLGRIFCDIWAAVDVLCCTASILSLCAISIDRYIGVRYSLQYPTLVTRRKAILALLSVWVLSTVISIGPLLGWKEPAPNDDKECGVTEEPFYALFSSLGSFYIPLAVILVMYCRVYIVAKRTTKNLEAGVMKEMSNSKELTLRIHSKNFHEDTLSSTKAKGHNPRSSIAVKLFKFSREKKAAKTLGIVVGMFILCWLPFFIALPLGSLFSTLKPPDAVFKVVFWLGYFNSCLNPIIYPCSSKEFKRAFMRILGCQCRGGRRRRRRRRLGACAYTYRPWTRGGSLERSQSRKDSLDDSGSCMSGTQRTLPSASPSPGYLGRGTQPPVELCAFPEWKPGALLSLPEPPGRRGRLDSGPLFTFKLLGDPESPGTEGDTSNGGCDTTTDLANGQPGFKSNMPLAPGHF
T2 sequence (P23944 whole entry): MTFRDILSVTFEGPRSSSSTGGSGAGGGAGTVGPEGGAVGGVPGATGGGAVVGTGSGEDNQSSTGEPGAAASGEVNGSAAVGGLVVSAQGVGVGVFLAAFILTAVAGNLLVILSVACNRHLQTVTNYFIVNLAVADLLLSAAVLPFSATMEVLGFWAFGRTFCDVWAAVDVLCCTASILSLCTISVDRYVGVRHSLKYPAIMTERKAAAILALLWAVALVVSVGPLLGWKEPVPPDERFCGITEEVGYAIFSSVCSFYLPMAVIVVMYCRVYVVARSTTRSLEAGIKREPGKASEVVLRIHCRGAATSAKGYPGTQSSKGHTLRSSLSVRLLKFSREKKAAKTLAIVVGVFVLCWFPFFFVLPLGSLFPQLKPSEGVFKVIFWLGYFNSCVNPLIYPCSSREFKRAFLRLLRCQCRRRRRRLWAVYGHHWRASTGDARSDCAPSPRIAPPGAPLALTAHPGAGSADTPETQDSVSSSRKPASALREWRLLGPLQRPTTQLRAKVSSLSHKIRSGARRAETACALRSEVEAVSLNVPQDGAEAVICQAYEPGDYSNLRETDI
T2 sequence (P43140 whole entry): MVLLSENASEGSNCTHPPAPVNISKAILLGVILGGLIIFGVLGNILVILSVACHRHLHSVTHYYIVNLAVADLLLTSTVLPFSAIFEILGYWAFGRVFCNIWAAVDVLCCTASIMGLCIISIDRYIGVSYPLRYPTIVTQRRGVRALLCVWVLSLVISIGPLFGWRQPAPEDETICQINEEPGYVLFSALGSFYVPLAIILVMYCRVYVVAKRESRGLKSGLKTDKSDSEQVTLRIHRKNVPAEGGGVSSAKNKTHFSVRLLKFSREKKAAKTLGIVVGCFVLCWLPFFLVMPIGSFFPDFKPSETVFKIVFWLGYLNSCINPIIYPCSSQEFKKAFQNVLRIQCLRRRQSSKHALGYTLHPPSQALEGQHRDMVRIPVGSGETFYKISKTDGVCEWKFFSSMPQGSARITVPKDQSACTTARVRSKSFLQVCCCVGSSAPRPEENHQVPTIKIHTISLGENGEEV
Summary of the method: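 Affinity at alpha-1 adrenergic receptors measured as inhibition of specific [3H]prazosin binding to rat cerebral cortical membranes.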

[4] = biological target: Adrenergic receptor alpha-1 (Rattus norvegicus) (UniProt P15823+P23944+P43140); test: Binding of [3H]prazosin to alpha-1 adrenergic receptor of rat cerebral cortical membranes at 100 uM; type: cell membranes; conditions: Membrane

Beta-1 adrenergic receptor, sequence (P18090 whole entry): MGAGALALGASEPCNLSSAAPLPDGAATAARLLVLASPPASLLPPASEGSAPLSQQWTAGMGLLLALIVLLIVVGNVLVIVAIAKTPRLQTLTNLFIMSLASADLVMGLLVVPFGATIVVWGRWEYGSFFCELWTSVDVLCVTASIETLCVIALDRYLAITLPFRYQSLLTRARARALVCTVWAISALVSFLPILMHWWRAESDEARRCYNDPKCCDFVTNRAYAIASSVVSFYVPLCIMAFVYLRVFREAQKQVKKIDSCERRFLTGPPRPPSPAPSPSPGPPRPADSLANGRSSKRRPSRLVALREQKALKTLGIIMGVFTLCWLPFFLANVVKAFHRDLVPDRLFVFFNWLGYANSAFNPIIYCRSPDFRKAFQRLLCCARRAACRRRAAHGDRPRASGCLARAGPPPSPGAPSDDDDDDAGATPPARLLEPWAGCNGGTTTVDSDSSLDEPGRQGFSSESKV

Structure (SMILES) | Ki [1] [µM] | Ki [2] [µM] | Ki [3] | inhibition [4] [%]
CNC[C@H](O)c1ccc(O)c(O)c1 (racemic) [EPINEPHRINE] | 2.1 |  |  | 
CNC[C@@H](O)c1cc(O)c(O)cc1F | ~400 | 0.078 |  | 
NCC(O)c1ccc(O)c(O)c1F (racemic) |  | 0.6 | ~ 50 uM | 
CNC[C@@H](O)c1ccc(O)c(O)c1 [L-ADRENALINE] | 13 |  |  | 
NCCc1ccc(O)c(O)c1F | 19 | 0.12 | 16 µM | 
NCCc1ccc(O)c(O)c1 [DOPAMINE] |  | 0.058 | 14 µM | 
CNC[C@H](O)c1ccc(O)c(O)c1F |  | 0.067 |  | 
NC[C@@H](O)c1cc(O)c(O)cc1F |  |  | ~ 12 uM | 
CNC[C@H](O)c1cc(O)c(O)cc1F | ~100 | 0.013 |  | 
NCC(O)c1cc(O)c(O)cc1F (racemic) |  |  |  | 20
CNCC(O)c1cc(O)c(O)cc1F (racemic) | ~140 | 0.014 |  | 
NCCc1cc(O)c(O)cc1F | 41 | 0.04 | 6 µM | 
CNC[C@@H](O)c1ccc(O)c(O)c1F |  | 0.053 | ~ 40 uM | 
NCC(O)c1ccc(O)c(O)c1 (single isomer, unassigned) |  |  |  | 18
NC[C@H](O)c1cc(O)c(O)cc1F |  |  | 3.7 µM | 
CNCC(O)c1ccc(O)c(O)c1F (racemic) |  | 0.06 |  | 
NC[C@@H](O)c1ccc(O)c(O)c1F |  | 0.32 |  | 12
NC[C@H](O)c1ccc(O)c(O)c1F |  | 0.55 | ~ 25 uM | 

— ChEMBL document CHEMBL1132920, “Syntheses of (R)- and (S)-2- and 6-fluoronorepinephrine and (R)- and (S)-2- and 6-fluoroepinephrine: effect of stereochemistry on fluorine-induced adrenergic selectivities” (J Med Chem, 2000)
